ChEMBL document CHEMBL1275449, “Potent in vitro antifungal activities of naturally occurring acetylenic acids” (Antimicrob Agents Chemother, 2008)
In brackets after ≈: the same amount, converted by molar mass. Activity calls are given as the source filed them. The rule behind the calls is not given here.

What was measured:
Candida parapsilosis [1] = assay: Antifungal activity against Candida parapsilosis ATCC 22019 at 16.5 uM after 48 hrs by CLSI method; format: functional, organism-based
In short: (§1)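 Yeast suspensions made from 3-5 colonies off 24-72 h SD agar plates in saline. They were diluted by OD630 standard curve in RPMI 1640 (0.2% dextrose, 0.03% glutamine, 0.165 M MOPS, pH 7.0) to 1.5 × 10³ CFU/ml. Twofold dilutions (11 concentrations, 20% DMSO-saline) run in duplicate. OD530 read before and after 35°C, 48 h. Line values are top test concentrations; no-growth endpoints give MIC/MFC.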

Trichophyton rubrum [2] = assay: Antifungal activity against Trichophyton rubrum ATCC MYA-4438 by CLSI method; format: functional, organism-based
In short: (§2)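 Growth scraped from 1- to 6-week-old potato dextrose slants and filtered through Miracloth. Diluted in 5% Alamar blue-RPMI 1640 (MOPS pH 7.0) to 2.7 × 10⁴ CFU/ml. Eleven twofold dilutions in duplicate. Fluorescence at 544 nm excitation/590 nm emission read before and after 35°C, 5 days. IC50 fitted from percent growth. MIC taken as no detectable growth; MFC from clear or blue wells plated on PD agar.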

[3] = test system: Trichophyton mentagrophytes; assay: Antifungal activity against Trichophyton mentagrophytes ATCC 9533 by CLSI method; format: functional, organism-based; in short: as §2
[4] = test system: Trichophyton mentagrophytes; assay: Antifungal activity against Trichophyton mentagrophytes ATCC MYA-4439 by CLSI method; format: functional, organism-based; in short: as §2
Cryptococcus neoformans [5] = assay: Antifungal activity against Cryptococcus neoformans ATCC 66031 after 72 hrs by CLSI method; format: functional, organism-based; conditions: ATCC 66031, 72 h
In short: (§3)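 SD broth replaced RPMI because growth in RPMI was poor; other CLSI conditions were kept. Inoculum was 1.5 × 10³ CFU/ml from colonies on SD agar, checked by plating. Twofold serial dilutions (11 concentrations) in 20% DMSO-saline were tested in duplicate. OD530 was read before and after incubation at 35°C for 72 h. Percent growth gave IC50; the MIC is the lowest concentration with no detectable growth.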

Cryptococcus neoformans [6] = assay: Antifungal activity against Cryptococcus neoformans ATCC 90113 after 72 hrs by CLSI method; format: functional, organism-based; conditions: ATCC 90113, 72 h; in short: as §3
Candida tropicalis = assay: Antifungal activity against Candida tropicalis ATCC 750 after 48 hrs by CLSI method; format: functional, organism-based; conditions: ATCC 750, 48 h; in short: as §1
Candida parapsilosis [7] = assay: Antifungal activity against Candida parapsilosis ATCC 22019 after 48 hrs by CLSI method; format: functional, organism-based; conditions: Lodderomyces parapsilosis, ATCC 22019, 48 h; in short: as §1
Pichia kudriavzevii = assay: Antifungal activity against Candida krusei ATCC 6258 after 48 hrs by CLSI method; format: functional, organism-based; conditions: ATCC 6258, 48 h
In short: (§4)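 Candida inocula came from 24–72-h SD agar colonies suspended in saline. They were diluted by OD630 standard curve into RPMI 1640 (0.2% dextrose, 0.03% glutamine, 0.165 M MOPS, pH 7.0) to 1.5 × 10³ CFU/ml. Compounds were run as 11 twofold dilutions in 20% DMSO-saline, in duplicate, at 35°C for 48 h, with OD530 read before and after. Percent growth at the top concentration, IC50, MIC, and MFC (SD agar plating) were derived.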

Nakaseomyces glabratus = assay: Antifungal activity against Candida glabrata ATCC 90030 after 48 hrs by CLSI methodCandida glabrata; format: functional, organism-based; conditions: ATCC 90030, 48 h; in short: as §4
Candida albicans [8] = assay: Antifungal activity against Fluconazole resistant Candida albicans clinical isolate 17 after 48 hrs by CLSI method; format: functional, organism-based
In short: (§5)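 CLSI broth microdilution. Colonies from 24–72 h SD agar suspended in saline and sized by OD630 standard curve. Inoculum 1.5 × 10³ CFU/ml (final) in RPMI 1640 (0.2% dextrose, 0.03% glutamine, 0.165 M MOPS, pH 7.0). Twofold dilutions (11 levels) from 20% DMSO-saline, in duplicate. 35°C for 48 h, OD530 read before and after. IC50 fitted from % growth. MIC: no detectable growth. MFC: subculture onto SD agar.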

Aspergillus fumigatus [9] = assay: Antifungal activity against Aspergillus fumigatus ATCC 204305 at 16.5 uM after 48 hrs by CLSI method; format: functional, organism-based
Candida albicans [10] = assay: Antifungal activity against Fluconazole resistant Candida albicans clinical isolate 1 after 48 hrs by CLSI method; format: functional, organism-based; in short: as §5
Aspergillus fumigatus [11] = assay: Antifungal activity against Aspergillus fumigatus ATCC 90906 at 16.5 uM after 48 hrs by CLSI method; format: functional, organism-based
Aspergillus flavus = assay: Antifungal activity against Aspergillus flavus ATCC 204304 at 16.5 uM after 48 hrs by CLSI method; format: functional, organism-based
Candida albicans [12] = assay: Antifungal activity against Candida albicans ATCC 200955 after 48 hrs by CLSI method; format: functional, organism-based; conditions: ATCC 200955, 48 h; in short: as §5
Aspergillus niger = assay: Antifungal activity against Aspergillus niger ATCC 16404 at 16.5 uM after 48 hrs by CLSI method; format: functional, organism-based
Candida albicans [13] = assay: Antifungal activity against Candida albicans ATCC 90028 after 48 hrs by CLSI method; format: functional, organism-based; conditions: ATCC 90028, 48 h; in short: as §5
[14] = test system: Trichophyton mentagrophytes; assay: Antifungal activity against Trichophyton mentagrophytes ATCC MYA-4439 at 16.5 uM after 5 days by CLSI method; format: functional, organism-based
Candida albicans [15] = assay: Antifungal activity against Candida albicans ATCC 32354 after 48 hrs by CLSI method; format: functional, organism-based; conditions: ATCC 32354, 48 h; in short: as §5
[16] = test system: Trichophyton mentagrophytes; assay: Antifungal activity against Trichophyton mentagrophytes ATCC 9533 at 16.5 uM after 5 days by CLSI method; format: functional, organism-based
Trichophyton rubrum [17] = assay: Antifungal activity against Trichophyton rubrum ATCC MYA-4438 at 16.5 uM after 5 days by CLSI method; format: functional, organism-based
Trichophyton rubrum [18] = assay: Antifungal activity against Trichophyton rubrum ATCC 10218 at 16.5 uM after 5 days by CLSI method; format: functional, organism-based
Candida albicans [19] = assay: Antifungal activity against Candida albicans ATCC 14053 after 48 hrs by CLSI method; format: functional, organism-based; conditions: ATCC 14053, 48 h; in short: as §5
Candida albicans [20] = assay: Antifungal activity against Candida albicans ATCC 60193 after 48 hrs by CLSI method; format: functional, organism-based; conditions: ATCC 60193, 48 h; in short: as §5
Aspergillus fumigatus [21] = assay: Antifungal activity against Aspergillus fumigatus ATCC 90906 after 48 h by CLSI method; conditions: ATCC 90906, 48 h

## CC[C@H](C)C[C@H](C)CCCCCCCCC(=O)N[C@H]1C[C@@H](O)[C@@H](NCCN)NC(=O)[C@@H]2[C@@H](O)CCN2C(=O)[C@H]([C@H](O)CCN)NC(=O)[C@H]([C@H](O)[C@@H](O)c2ccc(O)cc2)NC(=O)[C@@H]2C[C@@H](O)CN2C(=O)[C@H]([C@@H](C)O)NC1=O [CASPOFUNGIN]
Candida parapsilosis [1]
  Activity: inactive
Trichophyton rubrum [2]
  IC50: 60 nM
  MIC: 0.1 µM (≈ 0.109 µg/mL)
[3]
  IC50: 300 nM
[4]
  IC50: 200 nM
Cryptococcus neoformans [5]
  IC50: 100 nM
  MFC: 1 µM (≈ 1.09 µg/mL)
  MIC: 0.5 µM (≈ 0.547 µg/mL)
Cryptococcus neoformans [6]
  IC50: 400 nM
  MFC: 2.1 µM (≈ 2.3 µg/mL)
  MIC: 1 µM (≈ 1.09 µg/mL)
Candida tropicalis
  IC50: 60 nM
  MFC: 0.26 µM (≈ 0.284 µg/mL)
  MIC: 0.1 µM (≈ 0.109 µg/mL)
Candida parapsilosis [7]
  IC50: 200 nM
  MIC: 0.5 µM (≈ 0.547 µg/mL)
Pichia kudriavzevii
  IC50: 100 nM
  MFC: 1 µM (≈ 1.09 µg/mL)
  MIC: 0.4 µM (≈ 0.437 µg/mL)
Nakaseomyces glabratus
  IC50: 50 nM
  MFC: 0.26 µM (≈ 0.284 µg/mL)
  MIC: 0.13 µM (≈ 0.142 µg/mL)
Candida albicans [8]
  IC50: 40 nM
  MFC: 0.26 µM (≈ 0.284 µg/mL)
  MIC: 0.13 µM (≈ 0.142 µg/mL)
Aspergillus fumigatus [9]
  Activity: inactive
Candida albicans [10]
  IC50: 50 nM
  MFC: 0.26 µM (≈ 0.284 µg/mL)
  MIC: 0.1 µM (≈ 0.109 µg/mL)
Aspergillus fumigatus [11]
  Activity: inactive
Aspergillus flavus
  Activity: inactive
Candida albicans [12]
  IC50: 50 nM
  MFC: 0.13 µM (≈ 0.142 µg/mL)
  MIC: 0.13 µM (≈ 0.142 µg/mL)
Aspergillus niger
  Activity: inactive
Candida albicans [13]
  IC50: 60 nM
  MFC: 0.26 µM (≈ 0.284 µg/mL)
  MIC: 0.19 µM (≈ 0.208 µg/mL)
[14]
  Activity: inactive
Candida albicans [15]
  IC50: 70 nM
  MFC: 1.03 µM (≈ 1.13 µg/mL)
  MIC: 0.13 µM (≈ 0.142 µg/mL)
[16]
  Activity: inactive
Trichophyton rubrum [17]
  Activity: inactive
Trichophyton rubrum [18]
  Activity: inactive
Candida albicans [19]
  IC50: 50 nM
  MFC: 0.26 µM (≈ 0.284 µg/mL)
  MIC: 0.1 µM (≈ 0.109 µg/mL)
Candida albicans [20]
  IC50: 30 nM
  MFC: 0.52 µM (≈ 0.569 µg/mL)
  MIC: 0.1 µM (≈ 0.109 µg/mL)
Aspergillus fumigatus [21]
  IC50: 200 nM
  MIC: 16.5 µM (≈ 18 µg/mL)
